For assay [1], the target named is T1, DNA topoisomerase I (Bos taurus) (UniProt F1MN93).
T1 sequence (whole entry): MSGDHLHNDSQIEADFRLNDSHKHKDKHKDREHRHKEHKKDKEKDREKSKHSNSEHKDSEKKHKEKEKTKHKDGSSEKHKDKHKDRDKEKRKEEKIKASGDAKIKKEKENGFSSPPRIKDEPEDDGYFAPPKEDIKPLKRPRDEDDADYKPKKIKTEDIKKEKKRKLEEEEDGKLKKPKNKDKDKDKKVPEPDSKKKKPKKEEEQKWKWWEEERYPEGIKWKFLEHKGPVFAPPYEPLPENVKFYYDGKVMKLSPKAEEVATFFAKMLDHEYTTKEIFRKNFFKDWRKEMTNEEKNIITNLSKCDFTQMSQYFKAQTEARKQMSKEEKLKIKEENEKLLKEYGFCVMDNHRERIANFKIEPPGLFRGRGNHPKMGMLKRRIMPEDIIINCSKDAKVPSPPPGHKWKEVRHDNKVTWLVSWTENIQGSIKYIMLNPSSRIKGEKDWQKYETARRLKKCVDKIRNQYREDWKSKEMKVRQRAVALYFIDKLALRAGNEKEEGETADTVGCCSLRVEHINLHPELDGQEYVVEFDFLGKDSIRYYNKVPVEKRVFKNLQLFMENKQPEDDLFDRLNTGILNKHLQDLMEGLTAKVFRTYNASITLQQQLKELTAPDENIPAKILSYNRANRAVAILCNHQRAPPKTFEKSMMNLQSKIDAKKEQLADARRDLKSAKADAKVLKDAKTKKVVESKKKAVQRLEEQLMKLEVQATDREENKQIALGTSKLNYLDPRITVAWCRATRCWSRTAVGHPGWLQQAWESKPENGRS
Briefly: Inhibition of calf thymus topoisomerase-1-mediated relaxed pBR322 DNA unwinding at 25 uM preincubated with DNA for 10 mins followed by enzyme addition and measured after 30 mins by agarose gel electrophoresis assay. The essentials:
(§1)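 Top1-mediated unwinding assay with ethidium bromide, a DNA intercalator, as positive control. It tests whether compounds unwind DNA by intercalation.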

The target of assay [2] is T1, DNA topoisomerase I (Bos taurus). Briefly: Inhibition of calf thymus topoisomerase-1-mediated supercoiled pBR322 DNA unwinding at 25 uM preincubated with DNA for 10 mins followed by enzyme addition and measured after 30 mins by agarose gel electrophoresis assay. The essentials:
as §1

The target is the same in assay [3]. Briefly: Inhibition of calf thymus topoisomerase-1-mediated supercoiled pBR322 DNA relaxation at 50 uM after 30 mins by agarose gel electrophoresis assay relative to control. The essentials: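 Top1-mediated plasmid relaxation run at 50 μM test concentration. Camptothecin (CPT) was included as reference inhibitor. Inhibition was expressed as percentage ranges from gel band intensities.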

In another assay the test system is A549. In words: Cytotoxicity against human A549 cells by MTT assay. The assay is classed as functional, cell-based. For orientation: Tetrazolium dyes change colour on reduction, which living cells bring about.
In another assay the test system is CCRF-CEM. In words: Cytotoxicity against human CCRF-CEM cells by MTT assay. The assay is classed as functional, cell-based.
In another assay the test system is Huh-7. Briefly: Cytotoxicity against human HuH7 cells by MTT assay. The assay is classed as functional, cell-based.
For another assay, the system named is HCT-116. In words: Cytotoxicity against human HCT116 cells by MTT assay. The assay is classed as functional, cell-based.
The test system of the next assay is DU-145. Briefly: Cytotoxicity against human DU145 cells by MTT assay. The assay is classed as functional, cell-based.
Assay [4] has as its target T1, DNA topoisomerase I (Bos taurus). Briefly: Inhibition of calf thymus topoisomerase-1 assessed as reduction in cleavage complex formation by measuring decrease in nicked form DNA using supercoiled pBR322 DNA as substrate after 30 mins by agarose gel electrophoresis assay.

The source made the active and inactive calls. No cut-off for these calls is given here.

In the case of `CC[n+]1c(-c2ccccc2)c2cc(N)ccc2c2ccc(N)cc21`, the inhibition result in assay [1] and in assay [2] was “Active” throughout.
Consider `CC(C)CC(=O)c1c(O)c(C=O)c(O)c(C[C@@]2(C)CC[C@@H]3[C@@H]2[C@H]2[C@@H](CC[C@@]3(C)O)C2(C)C)c1O` [EUCALYPTIN A], for which the inhibition (as a rule, the percentage by which the read-out fell short of the control) in assay [3] is above 90%. Further, the IC50 (usually the midpoint of a concentration-inhibition curve) in the assay with A549 was 4.9 µM; with CCRF-CEM it was above 10 µM; with Huh-7 it was above 10 µM; in the assay with HCT-116, 9.6 µM; in the assay with DU-145 it was 8.9 µM.
On to `C=C1/C=C/[C@H](C(C)(C)O)C[C@H]2[C@@H](CC(C)C)c3c(O)c(C=O)c(O)c(C=O)c3O[C@]2(C)CCC1`, for which the inhibition in assay [3] is 60 to 89%. In addition, the IC50 in the assay with A549 was above 10 µM; with CCRF-CEM, 3.3 µM; in the assay on Huh-7, above 10 µM; with HCT-116 it was above 10 µM; with DU-145, above 10 µM.
On to `C=C(C)[C@@H]1C=C2[C@@H](C)CC[C@@H](Cc3c(O)c(C=O)c(O)c(C(=O)CC(C)C)c3O)[C@]2(C)CC1`, for which the inhibition in assay [3] is above 90%. The IC50 with A549 is 5.2 µM; in the assay on CCRF-CEM, above 10 µM; in the assay on Huh-7, above 10 µM; with HCT-116 it was 9.6 µM; in the assay with DU-145, above 10 µM.
Regarding `CC(C)C[C@@H](c1c(O)c(C=O)c(O)c(C=O)c1O)[C@@]1(C)CC[C@@H]2[C@@H]1[C@H]1[C@@H](CC[C@@]2(C)O)C1(C)C`, the inhibition entry in assay [1] and in assay [2] was “inactive” throughout.
With `CC[C@@]1(O)C(=O)OCc2c1cc1n(c2=O)Cc2cc3ccccc3nc2-1` [CAMPTOTHECIN], the inhibition in assay [3] is above 90%. In addition, the IC50 worked out at 0.04 µM in the assay with A549; 0.002 µM in the assay with CCRF-CEM; 0.0023 µM in the assay with Huh-7; 0.013 µM with HCT-116; 0.016 µM in the assay with DU-145.
As to `CC(=O)[C@@]12C=C(C(C)C)CC[C@@]1(C)[C@H]([C@@H](CC(C)C)c1c(O)c(C=O)c(O)c(C=O)c1O)C[C@H]2O`, in [4], the inhibition result is “Dose-dependent effect”. Further, the inhibition entry in assay [1] and in [2] was “inactive” in each case.
Consider `COc1cc([C@@H]2c3cc4c(cc3[C@@H](O[C@@H]3O[C@@H]5CO[C@@H](C)O[C@H]5[C@H](O)[C@H]3O)[C@H]3COC(=O)[C@H]23)OCO4)cc(OC)c1O` [ETOPOSIDE], for which the IC50 in the assay with A549 was above 10 µM; in the assay on CCRF-CEM, 1.1 µM; in the assay on Huh-7 it was 7.4 µM; in the assay on HCT-116, above 10 µM; in the assay with DU-145, above 10 µM.
`CC(C)CC(=O)c1c(O)c(C=O)c(O)c(C[C@@]2(C)CC[C@H]3C2=C[C@H](C(C)(C)O)CC[C@H]3C)c1O`: the inhibition in [3] is above 90%. The IC50 was 5.3 µM in the assay with A549; 6.9 µM with CCRF-CEM; above 10 µM in the assay with Huh-7; above 10 µM in the assay on HCT-116; above 10 µM in the assay on DU-145.
